A short description of data set [1]: folding enthalpy; higher = less favourable; fluorescence melt of hairpins on a sequencing array, two-state fit. The settings on record: sodium 0.088 M. In outline: (§1)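 Two-state fits, bootstrapped, provided melting temperature and folding enthalpy from Cy3 fluorescence normalised to pre-quench Cy3 and to control constructs. Library hairpins with annealed Cy3 and quencher oligos were imaged on a sequenced MiSeq flow cell in 50 mM Na-HEPES pH 8.0, 25 mM NaCl, at 2.5 °C intervals up to 60 °C. Four replicates were combined with inverse-variance weighting. A 9.35 °C upward shift was applied to fitted temperatures to match UV melts.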

The nature of data set [2]: melting temperature; fluorescence melt of hairpins on a sequencing array, two-state fit, raised by 9.35 °C to match UV melts. The settings on record: sodium 0.088 M. In outline:
as §1

As to GCGAGTTATCGC ((((....)))), in data set [1], the folding enthalpy was -24 kcal/mol. For the same sequence, the Tm in data set [2] is 57.6 °C.

Turning to CGCGGACGACTCCGCG ((((((....)))))), the folding enthalpy in data set [1] is -40.8 kcal/mol. In data set [2], the Tm was determined as 63.5 °C.

Turning to GTCCTCCGAAAGGAAGAC (((.(((....))).))), in data set [1], the folding enthalpy is -27.5 kcal/mol. The Tm in data set [2] amounted to 43.9 °C.

In the case of GGTCCCGAAAGGGTGACC ((((((....)))..))), the folding enthalpy in data set [1] is -19.6 kcal/mol. For the same sequence, the Tm in data set [2] was 48 °C.

Turning to GAAAGGGGAAACCCTTTC (((((((....))))))), in data set [1], the folding enthalpy is -47 kcal/mol. Further, the Tm in data set [2] was determined as 54.8 °C.

As for GCCTGGCGAAAGCCGGC (((.(((....)))))), the folding enthalpy in data set [1] was -16.5 kcal/mol. The Tm in data set [2] is 68.1 °C.

In the case of GCGGTCGAAAGACGGCGC ((((((....)))..))), in data set [1], the folding enthalpy is -31.3 kcal/mol. The Tm in data set [2] turned out to be 63.9 °C.

With GATCGCCACAGCGATC ((((((....)))))), the folding enthalpy in data set [1] was -38.2 kcal/mol. For the same sequence, the Tm in data set [2] amounted to 68.8 °C.

As to AAACGGAAACGTTT (((((....))))), the folding enthalpy in data set [1] is -21.3 kcal/mol. Moreover, the Tm in data set [2] amounted to 45.1 °C.

On to GCCGAGGGAAACCTCAGC ((.((((....)))).)), for which the folding enthalpy in data set [1] is -23.7 kcal/mol. In data set [2], the Tm came out at 43.1 °C.

With GAGATACGAAAGTAGCTC (((.(((....))).))), in data set [1], the folding enthalpy is -40.8 kcal/mol. Moreover, the Tm in data set [2] is 57.5 °C.

For the sequence GATCTAACCTTAGATC ((((((....)))))), the folding enthalpy in data set [1] was -39.6 kcal/mol. Moreover, the Tm in data set [2] turned out to be 42.2 °C.

Consider GATCAGCTCGCTGATC ((((((....)))))), for which the folding enthalpy in data set [1] is -57.4 kcal/mol. Also, the Tm in data set [2] amounted to 62.9 °C.

Take GGCGATGGAAACGTTGCC (((.(.(....).).))): in data set [1], the folding enthalpy is -37.6 kcal/mol. In addition, the Tm in data set [2] came out at 44.9 °C.

Regarding GTTGCTGCGAAAGCAAAC (((..(((....)))))), the folding enthalpy in data set [1] was -14.3 kcal/mol. Also, the Tm in data set [2] was 37.8 °C.

In the case of GCTTAGCGAAAGCTTGGC ((..(((....)))..)), the folding enthalpy in data set [1] is -18.3 kcal/mol. Besides, the Tm in data set [2] came out at 47 °C.

As for GTGAGTGGAAACATTCAC ((((.((....)).)))), the folding enthalpy in data set [1] was -33.9 kcal/mol. In data set [2], the Tm stood at 43.9 °C.

Consider GCACTGCGAAAGCATGGC ((..(((....)))..)), for which the folding enthalpy in data set [1] is -17.4 kcal/mol. Further, the Tm in data set [2] worked out at 44.8 °C.

Turning to GGTACTGCGAAAGCAACC (((..(((....)))))), in data set [1], the folding enthalpy is -9.7 kcal/mol. The Tm in data set [2] was found to be 28.8 °C.

On to GTCTCCGAAAGGATTGAC ((((((....)))..))), for which the folding enthalpy in data set [1] is -20 kcal/mol. For the same sequence, the Tm in data set [2] came to 35.5 °C.

For the sequence GATCCATATCTGGATC ((((((....)))))), in data set [1], the folding enthalpy was -35.5 kcal/mol. Besides, the Tm in data set [2] came to 49.7 °C.

With TCTGGGAAACCAGA (((((....))))), the folding enthalpy in data set [1] is -15 kcal/mol. For the same sequence, in data set [2], the Tm was 47.1 °C.

For the sequence GGGCCAACGAAAGTTCCC (((..(((....)))))), in data set [1], the folding enthalpy is -14.4 kcal/mol. In addition, the Tm in data set [2] was found to be 30.4 °C.

On to GTCCTACGAAAGTATGAC (((.(((....))).))), for which the folding enthalpy in data set [1] is -32.3 kcal/mol. The Tm in data set [2] stood at 41.9 °C.

With GCGGTGCGAAAGCAATGC ((..(((....)))..)), in data set [1], the folding enthalpy was -29.2 kcal/mol. In addition, the Tm in data set [2] came out at 59 °C.

Turning to GTTTTGGGAAACTAGAAC (((.(.(....).).))), in data set [1], the folding enthalpy is -7.83 kcal/mol. Further, in data set [2], the Tm was found to be 23.7 °C.

Regarding CGTGACGGAAACGTTACG (((.(((....))).))), in data set [1], the folding enthalpy is -29.3 kcal/mol. For the same sequence, the Tm in data set [2] turned out to be 52.2 °C.

With GTGGACGAAAGTCGCAC ((((((....))).))), in data set [1], the folding enthalpy was -15.5 kcal/mol. Besides, the Tm in data set [2] turned out to be 50.4 °C.

In the case of GCACAGCGAAAGCAGTGC ((((.((....)).)))), the folding enthalpy in data set [1] was -34.1 kcal/mol. For the same sequence, the Tm in data set [2] worked out at 69.2 °C.

GTGCAGCGAAAGCTACAC (((.(((....))).))): the folding enthalpy in data set [1] was -31 kcal/mol. For the same sequence, the Tm in data set [2] worked out at 54.1 °C.

Consider GTGTACGGAAACATACAC (((((.(....).))))), for which the folding enthalpy in data set [1] was -26 kcal/mol. Further, the Tm in data set [2] was found to be 36.1 °C.

Turning to GCGTCCCCGAAAGGGCGC (((..(((....)))))), the folding enthalpy in data set [1] was -24.3 kcal/mol. In addition, the Tm in data set [2] worked out at 65.2 °C.

On to GATCCATGCTGGATC ((((((...)))))), for which, in data set [1], the folding enthalpy was -35.3 kcal/mol. The Tm in data set [2] was determined as 52 °C.

Regarding GCGTAACGAAAGTTCGC (((.(((....)))))), the folding enthalpy in data set [1] was -36.1 kcal/mol. In addition, the Tm in data set [2] worked out at 55.9 °C.

On to TGGGAGAAATCCCA (((((....))))), for which the folding enthalpy in data set [1] was -19.5 kcal/mol. Also, the Tm in data set [2] came to 40.7 °C.

Consider GATCCACACATGGATC ((((((....)))))), for which the folding enthalpy in data set [1] is -40 kcal/mol. For the same sequence, in data set [2], the Tm amounted to 52.4 °C.

For the sequence GATCGGGGTACCGATC ((((((....)))))), the folding enthalpy in data set [1] is -34.5 kcal/mol. Moreover, the Tm in data set [2] was determined as 65.7 °C.

Source of the values: the array DNA melting data of Ke et al. (doi:10.1101/2024.01.08.574731).
